Laboratory results reported in ChEMBL document CHEMBL4813972, “A grafted peptidomimetic for EGFR heterodimerization inhibition: Implications in NSCLC models” (Eur J Med Chem, 2021).
pIC50: −log10 of the molar value. Activity calls are given as the source filed them. No cut-off for these calls is given here. Starred links: 1 amine or outer side, 2 acyl side, 3 side chain; linkers in the order of their positions; H or OH if unused. Positions of bridges follow the written chain, without caps; N, C: chain ends. Non-standard residues stand in square brackets, D forms with d. Residues, ends and D or L forms follow the SMILES beside them. X1 = N=C(N)NCCC[C@H](N[*:2])C(=O)NC(=O)[C@H](CC(=O)O)NC(=O)[*:1]; βAla(3R-(1-naphthyl)) = O=C(C[C@@H](N[*:1])c1cccc2ccccc12)[*:2]; βAla(3S-(1-naphthyl)) = O=C(C[C@H](N[*:1])c1cccc2ccccc12)[*:2]

Experiments:
MCF-10A = experiment: Cytotoxicity against human MCF-10A cells assessed as cell growth inhibition incubated for 72 hrs by cell titer glo assay; assay type: cell-based
Outline: (§1)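 Cells seeded at 1×10^4 per well, left overnight at 37 °C/5% CO2, then exposed to a concentration series of peptide (up to 200, down to 0.01 μM) for 72 h. 1% SDS and 1% DMSO served as controls. Cells were PBS-washed, CellTiter-Glo added and luminescence read. IC50 taken from three independent experiments per cell line.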

MCF7 = experiment: Antiproliferative activity against human MCF7 cells with silenced HER2 assessed as cell growth inhibition incubated for 72 hrs by cell titer glo assay; assay type: functional, cell-based; conditions: MCF7, 72 h; outline: as §1
Calu-3 [1] = experiment: Antitumor activity in human Calu-3 cells xenografted in Foxn1nu/Foxn1+ mouse assessed as reduction in tumor growth at 6 mg/kg, IT(Intratumoral) administered thrice a week for 21 days in presence of trastu-zumab and measured on day 21 relative to control; assay type: functional, organism-based; conditions: time 21.0 day
Calu-3 [2] = experiment: Antitumor activity in human Calu-3 cells xenografted in Foxn1nu/Foxn1+ mouse assessed as reduction in tumor growth at 8 mg/kg, IT(Intratumoral) administered thrice a week for 21 days and measured on day 21 relative to control; conditions: time 21.0 day
BT-474 = experiment: Antiproliferative activity against human BT-474 cells overexpressing HER2 assessed as cell growth inhibition incubated for 72 hrs by cell titer glo assay; assay type: functional, cell-based; conditions: BT-474, 72 h
Calu-3 [3] = experiment: Antiproliferative activity against human Calu-3 cells overexpressing HER2 assessed as cell growth inhibition incubated for 72 hrs by cell titer glo assay; assay type: functional, cell-based; conditions: Calu-3, 72 h
A549 = experiment: Antiproliferative activity against human A549 cells overexpressing HER2 assessed as cell growth inhibition incubated for 72 hrs by cell titer glo assay; assay type: functional, cell-based; conditions: A549, 72 h; outline: as §1
[4] = Toxicity in BALB/c mouse assessed as increase in Ki-67 expression at 5 ug/ml, iv administered on day 0 and 10 and spleenocytes collected on day 13 and incubated for 48 hrs by flow cytometry analysis; assay type: organism-based; conditions: in vivo, 360 h, dose 5 µg/ml, time 15 day
Outline: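 Splenocytes from PBS- or peptide-primed BALB/c mice (6 mg/kg i.v. days 0 and 10; harvested day 13) cultured 48 h with concanavalin A 5 μg/mL. Ki67 in CD3+ cells measured by flow cytometry after viability, surface and intracellular staining.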

pIC50 (MCF7)	pIC50 (BT-474)	SMILES	other results
< 4.30	5.53	CC[C@H](C)[C@H]1C(=O)NC(=O)[C@H](CCCNC(=N)N)NC(=O)C[C@H](c2cccc3ccccc23)NC(=O)N[C@H]2CSSC[C@H](NC(=O)C[C@H](c3cccc4ccccc34)NC(=O)[C@H](CCCNC(=N)N)NC(=O)[C@@H]3CCCN3C(=O)[C@@H]3CCCN13)C(=O)N[C@@H](Cc1ccccc1)C(=O)N1CCC[C@H]1C(=O)N[C@@H](CC(=O)O)C(=O)NC(=O)[C@H](CC(=O)O)NC(=O)[C@H](Cc1ccccc1)NC2=O	
< 4.00	< 4.00	NCCCC[C@H](N)C(=O)N[C@@H](CC(=O)N[C@@H](Cc1ccccc1)C(=O)O)c1ccc(-c2ccccc2)cc1	pIC50 (Calu-3 [3]): < 4.00; pIC50 (A549): < 4.00
< 4.52	5.14	CC[C@H](C)[C@@H]1NC(=O)[C@@H]2CCCN2C(=O)[C@@H]2CCCN2C(=O)NC(=O)[C@H](CC(=O)O)NC(=O)[C@H](Cc2ccccc2)NC(=O)[C@@H]2CSSC[C@H](NC(=O)N[C@H](c3cccc4ccccc34)CC(=O)N[C@@H](CCCNC(=N)N)C(=O)N3CCC[C@H]3C(=O)NCC(=O)N[C@@H](CCCNC(=N)N)C(=O)N[C@H](c3cccc4ccccc34)CC(=O)N2)C(=O)N[C@@H](Cc2ccccc2)C(=O)NC(=O)[C@H](CC(=O)O)NC(=O)[C@H](CO)NC1=O	
< 4.30	5.38	CC[C@H](C)[C@@H]1NC(=O)[C@H](CO)NC(=O)[C@H](CC(=O)O)NC(=O)[C@H](Cc2ccccc2)NC(=O)[C@@H]2CSSC[C@H](NC(=O)[C@H](Cc3ccccc3)NC(=O)[C@H](CC(=O)O)NC1=O)C(=O)N[C@H](c1cccc3ccccc13)CC(=O)N[C@@H](CCCNC(=N)N)C(=O)NC(=O)[C@H](CC(=O)O)NC(=O)N[C@@H](CCCNC(=N)N)C(=O)N[C@H](c1cccc3ccccc13)CC(=O)N2 (R[βAla(3S-(1-naphthyl))]CFDSIDFC[βAla(3S-(1-naphthyl))]; disulfide 3-10; linker N-C via X1)	

The next lines start with the molecule.

SMILES	pIC50 (MCF7)	pIC50 (BT-474)	other results
N=C(N)NCCC[C@@H]1NC(=O)[C@H]2CCCN2C(=O)[C@@H]2CCCN2C(=O)[C@H](CCCNC(=N)N)NC(=O)C[C@H](c2cccc3ccccc23)NC(=O)[C@H](Cc2ccccc2)NC(=O)[C@H](CC(=O)O)NC(=O)[C@H](CC(=O)O)NC(=O)[C@H](Cc2ccccc2)NC(=O)C[C@H](c2cccc3ccccc23)NC1=O (cyclo(DDF[βAla(3R-(1-naphthyl))]RP[dP]R[βAla(3R-(1-naphthyl))]F))	< 4.30		pIC50 (MCF-10A): 4.40
Cc1ccc(OCC(O)C(C)NC(C)C)c2c1CCC2 (stereo unspecified)			Activity (Calu-3 [1]): Active; Activity (Calu-3 [2]): Active
CC[C@H](C)[C@@H]1NC(=O)[C@@H]2CSSC[C@H](NC(=O)[C@H](CCCNC(=N)N)NC(=O)CNC(=O)[C@H](CC(=O)O)NC(=O)[C@@H]3CCCN3C(=O)N[C@@H](Cc3ccccc3)C(=O)N2)C(=O)N[C@@H]([C@H](C)O)C(=O)N[C@@H](CCCCN)C(=O)N([C@@H](CO)C(=O)O)C(=O)[C@H]([C@@H](C)CC)NC(=O)[C@@H]2CCCN2C(=O)[C@@H]2CCCN2C1=O			pIC50 (Calu-3 [3]): < 4.00; pIC50 (A549): < 4.00
N=C(N)NCCC[C@@H]1NC(=O)[C@H]2CCCN2C(=O)[C@@H]2CCCN2C(=O)[C@H](CCCNC(=N)N)NC(=O)C[C@H](c2cccc3ccccc23)NC(=O)N[C@H]2CSSC[C@H](NC(=O)C[C@H](c3cccc4ccccc34)NC1=O)C(=O)N[C@@H](Cc1ccccc1)C(=O)N[C@@H](CC(=O)O)C(=O)NC(=O)[C@H](CC(=O)O)NC(=O)[C@H](Cc1ccccc1)NC2=O	< 4.30	5.44	
N=C(N)NCCC[C@@H]1NC(=O)[C@H]2CCCN2C(=O)[C@@H]2CCCN2C(=O)[C@H](CCCNC(=N)N)NC(=O)C[C@H](c2cccc3ccccc23)NC(=O)N[C@H]2CSSC[C@H](NC(=O)C[C@H](c3cccc4ccccc34)NC1=O)C(=O)N[C@@H](Cc1ccccc1)C(=O)NC(=O)[C@H](Cc1ccccc1)NC2=O	< 4.30	5.28	
Cc1cn(C2C[C@H](N=[N+]=[N-])[C@@H](CO)O2)c(=O)[nH]c1=O (stereo partly specified)			Activity [4]: Toxic
